Reference: ChEMBL document CHEMBL1126017, “Phenylalkyl isothiocyanate-cysteine conjugates as glutathione S-transferase stimulating agents” (J Med Chem, 1992)

Tests used:
[1] = test system: glutathione S-transferase (Mus musculus); assay: Induction of increased cytosolic glutathione S-transferase activity in forestomach of A/J mice treated with 3 doses of 0.10 mM compound (dissolved in 0.3 mL of cottonseed oil) for 2 days; settings: Stomach
[2] = test system: glutathione S-transferase (Mus musculus); assay: Induction of increased cytosolic glutathione S-transferase activity in large bowel mucosa of A/J mice treated with 3 doses of 0.10 mM compound (dissolved in 0.3 mL of cottonseed oil) for 2 days
[3] = test system: glutathione S-transferase (Mus musculus); assay: Induction of increased cytosolic glutathione S-transferase activity in small bowel mucosa of A/J mice treated with 3 doses of 0.10 mM compound (dissolved in 0.3 mL of cottonseed oil) for 2 days
[4] = test system: glutathione S-transferase (Mus musculus); assay: Induction of increased cytosolic glutathione S-transferase activity in bladder of A/J mice treated with 3 doses of 0.04 mM compound (dissolved in 0.3 mL of cottonseed oil) for 2 days; settings: Urinary bladder
[5] = test system: glutathione S-transferase (Mus musculus); assay: Induction of increased cytosolic glutathione S-transferase activity in liver of A/J mice treated with 3 doses of 0.04 mM compound (dissolved in 0.3 mL of cottonseed oil) for 2 days
[6] = test system: glutathione S-transferase (Mus musculus); assay: Induction of increased cytosolic glutathione S-transferase activity in forestomach of A/J mice treated with 3 doses of 0.04 mM compound (dissolved in 0.3 mL of cottonseed oil) for 2 days; settings: Stomach
[7] = test system: glutathione S-transferase (Mus musculus); assay: Induction of increased cytosolic glutathione S-transferase activity in large bowel mucosa of A/J mice treated with 3 doses of 0.04 mM compound (dissolved in 0.3 mL of cottonseed oil) for 2 days
[8] = biological target: T1, Glutathione S-transferase Mu 1 (Mus musculus) (UniProt P10649); assay: Ratio of glutathione S-transferase activity in tested (cottonseed oil alone + compound) to that of control (cottonseed oil alone); type: functional
T1 sequence (whole entry): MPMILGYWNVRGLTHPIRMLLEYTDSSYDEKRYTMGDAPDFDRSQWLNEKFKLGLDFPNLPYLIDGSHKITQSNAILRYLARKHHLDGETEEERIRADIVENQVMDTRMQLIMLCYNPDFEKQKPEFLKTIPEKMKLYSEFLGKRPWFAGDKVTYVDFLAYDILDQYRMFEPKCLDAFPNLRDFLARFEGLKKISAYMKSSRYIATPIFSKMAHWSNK
Procedure, shortened: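 Ratio of cytosolic GST specific activity (CDNB substrate, 340 nm, 30 °C) in each tissue of gavaged female A/J mice to that of cottonseed oil-only controls (test/control).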

[9] = test system: glutathione S-transferase (Mus musculus); assay: Induction of increased cytosolic glutathione S-transferase activity in lung of A/J mice treated with 3 doses of 0.04 mM compound (dissolved in 0.3 mL of cottonseed oil) for 2 days
[10] = test system: glutathione S-transferase (Mus musculus); assay: Induction of increased cytosolic glutathione S-transferase activity in lung of A/J mice treated with 3 doses of 0.10 mM compound (dissolved in 0.3 mL of cottonseed oil) for 2 days
[11] = test system: glutathione S-transferase (Mus musculus); assay: Induction of increased cytosolic glutathione S-transferase activity in liver of A/J mice treated with 3 doses of 0.10 mM compound (dissolved in 0.3 mL of cottonseed oil) for 2 days
[12] = test system: glutathione S-transferase (Mus musculus); assay: Induction of increased cytosolic glutathione S-transferase activity in small bowel mucosa of A/J mice treated with 3 doses of 0.04 mM compound (dissolved in 0.3 mL of cottonseed oil) for 2 days

Activity (uM min-1 (mg of protein)-1) [1]: 0.92
Activity (uM min-1 (mg of protein)-1) [2]: 0.38
Activity (uM min-1 (mg of protein)-1) [3]: 0.69
Activity (uM min-1 (mg of protein)-1) [4]: 6.16
Activity (uM min-1 (mg of protein)-1) [5]: 1.2
Activity (uM min-1 (mg of protein)-1) [6]: 0.86
Activity (uM min-1 (mg of protein)-1) [7]: 0.26
Ratio [8]: 1.11 [middle of 11 runs]
Activity (uM min-1 (mg of protein)-1) [9]: 0.31
Activity (uM min-1 (mg of protein)-1) [10]: 0.29
Activity (uM min-1 (mg of protein)-1) [11]: 1.35
Activity (uM min-1 (mg of protein)-1) [12]: 0.49
Compound: NC(CS/C(S)=N/CCCc1ccccc1)C(=O)O (configuration not stated)
